{
  "source": "ChEMBL document CHEMBL4725285",
  "about": "“Amides as bioisosteres of triazole-based geranylgeranyl diphosphate synthase inhibitors” (Bioorg Med Chem, 2020)",
  "key": {"[1]": {"target": "T1, Geranylgeranyl pyrophosphate synthase (Homo sapiens) (UniProt O95749)", "T1 sequence (whole entry)": "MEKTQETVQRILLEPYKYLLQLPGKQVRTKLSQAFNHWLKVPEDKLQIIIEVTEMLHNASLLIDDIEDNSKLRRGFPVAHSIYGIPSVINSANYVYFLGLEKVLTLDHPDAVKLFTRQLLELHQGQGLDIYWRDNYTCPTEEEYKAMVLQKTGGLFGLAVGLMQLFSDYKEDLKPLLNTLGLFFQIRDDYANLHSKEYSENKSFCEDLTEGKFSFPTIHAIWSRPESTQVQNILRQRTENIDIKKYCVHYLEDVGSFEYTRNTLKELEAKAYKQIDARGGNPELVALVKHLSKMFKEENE", "assay": "Inhibition of GGDPS in human RPMI-8226 cells assessed as lowest effective concentration required to show unmodified Rap1a band after 48 hrs by immunoblot analysis", "type": "cell-based", "how_it_was_run": "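RPMI-8226 myeloma cells exposed to drugs for 48 hrs, with lovastatin as positive control. Lysate protein quantified by BCA. Equal amounts run on SDS-PAGE, blotted to PVDF, and probed for H-Ras, Rap1a (antibody recognises only unmodified protein) and β-tubulin as loading control. Detection by HRP secondary antibodies and ECL.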"}, "[2]": {"target": "T1, Geranylgeranyl pyrophosphate synthase (Homo sapiens)", "assay": "Inhibition of GGDPS in human RPMI-8226 cells assessed as lowest effective concentration required for increase in intracellular lambda chain level after 48 hrs by ELISA", "type": "cell-based"}, "[3]": {"organism": "Homo sapiens", "assay": "Selectivity ratio of IC50 for FDPS (unknown origin) to IC50 for GGDPS (unknown origin)"}, "[4]": {"target": "T2, Farnesyl pyrophosphate synthase (Homo sapiens, UniProt P14324)", "T2 sequence (P14324 whole entry)": "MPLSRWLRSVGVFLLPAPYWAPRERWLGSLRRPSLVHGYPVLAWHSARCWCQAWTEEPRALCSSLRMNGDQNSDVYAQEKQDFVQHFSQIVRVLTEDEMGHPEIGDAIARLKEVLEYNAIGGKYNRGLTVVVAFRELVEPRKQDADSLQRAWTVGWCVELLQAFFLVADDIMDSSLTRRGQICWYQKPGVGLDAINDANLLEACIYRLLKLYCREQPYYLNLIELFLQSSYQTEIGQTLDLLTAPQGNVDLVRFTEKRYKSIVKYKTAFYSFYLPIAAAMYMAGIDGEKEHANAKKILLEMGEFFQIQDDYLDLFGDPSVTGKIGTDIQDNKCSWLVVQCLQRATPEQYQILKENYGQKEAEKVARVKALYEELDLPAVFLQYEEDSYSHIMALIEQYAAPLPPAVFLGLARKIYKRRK", "assay": "Inhibition of recombinant FDPS (unknown origin) using [14C] IPP and GPP as substrate preincubated for 10 mins followed by substrate addition and measured after 30 min by liquid scintillation counting method"}, "[5]": {"organism": "Rattus norvegicus", "assay": "Inhibition of recombinant rat FTase expressed in Escherichia coli using dansyl-GCVLS peptide and farnesyl pyrophosphate as substrate at 100 uM after 1 hr by fluorescence microplate reader analysis relative to control", "how_it_was_run": "(§1)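 Recombinant FTase and GGTase I assayed with dansyl-GCVLS and dansyl-GCVLL peptides by a modified Temple et al. method. Fluorescence change followed over time on a microplate reader. Duplicates at multiple concentrations, up to 100 μM, in three independent experiments. IC50 taken from concentration-response curves.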"}, "[6]": {"target": "T3, Geranylgeranyl pyrophosphate synthase (Homo sapiens, UniProt O95749)", "T3 sequence (O95749 whole entry)": "T1 sequence (whole entry)", "assay": "Inhibition of recombinant GGDPS (unknown origin) using [14C] IPP and FPP as substrate preincubated for 10 mins followed by substrate addition and measured after 30 min by liquid scintillation counting method", "how_it_was_run": "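Recombinant GGDPS used, run by a previously described method. Each compound tested in duplicate at multiple concentrations across three independent experiments. IC50 derived from concentration-response curves.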"}, "[7]": {"organism": "Rattus norvegicus", "assay": "Inhibition of recombinant rat GGtase-1 expressed in Escherichia coli using dansyl-GCVLS and geranylgeranyl pyrophosphate as substrate at 100 uM after 2 hrs by fluorescence microplate reader analysis relative to control", "how_it_was_run": "as §1"}, "[8]": {"organism": "Rattus norvegicus", "assay": "Inhibition of recombinant rat GGtase-1 expressed in Escherichia coli using dansyl-GCVLS and geranylgeranyl pyrophosphate as substrate after 2 hrs by fluorescence microplate reader analysis", "how_it_was_run": "as §1"}},
  "note": "The source made the active and inactive calls. The rule behind the calls is not given here.",
  "data": [
    {"smiles": "CC(C)=CCC/C(C)=C/C(=O)NCCC(P(=O)(O)O)P(=O)(O)O", "note": "(mixture of isomers)", "values": [
      {"measurement": "LED", "setting": "[1]", "result": 10, "unit": "µM"},
      {"measurement": "LED", "setting": "[2]", "result": 10, "unit": "µM"}
    ]},
    {"smiles": "CC(C)=CCC[C@H](C)CC(=O)NCCC(P(=O)(O)O)P(=O)(O)O", "values": [
      {"measurement": "LED", "setting": "[1]", "result": 50, "unit": "µM"},
      {"measurement": "Ratio IC50", "setting": "[3]", "result": 5.1},
      {"measurement": "IC50", "setting": "[4]", "result": 27.8, "unit": "µM"},
      {"measurement": "inhibition", "setting": "[5]", "result": "inactive"},
      {"measurement": "LED", "setting": "[2]", "result": 50, "unit": "µM"},
      {"measurement": "IC50", "setting": "[6]", "result": 5.4, "unit": "µM"},
      {"measurement": "inhibition", "setting": "[7]", "result": "inactive"}
    ]},
    {"smiles": "CC(C)=CCC/C(C)=C/C(=O)NCCC(P(=O)(O)O)P(=O)(O)O", "values": [
      {"measurement": "LED", "setting": "[1]", "result": 5, "unit": "µM"},
      {"measurement": "LED", "setting": "[2]", "result": 5, "unit": "µM"},
      {"measurement": "inhibition", "setting": "[8]", "result": "inactive"}
    ]},
    {"smiles": "CC(C)=CCC/C(C)=C\\CCn1cc(CC(P(=O)(O)O)P(=O)(O)O)nn1", "values": [
      {"measurement": "LED", "setting": "[1]", "result": 0.03, "unit": "µM"},
      {"measurement": "Ratio IC50", "setting": "[3]", "result": 445},
      {"measurement": "IC50", "setting": "[4]", "result": 33.3, "unit": "µM"},
      {"measurement": "LED", "setting": "[2]", "result": 0.03, "unit": "µM"}
    ]},
    {"smiles": "CC(C)=CCC/C(C)=C/CCC(=O)NCCC(P(=O)(O)O)P(=O)(O)O", "values": [
      {"measurement": "LED", "setting": "[1]", "result": 1, "unit": "µM"},
      {"measurement": "Ratio IC50", "setting": "[3]", "result": 17.9},
      {"measurement": "IC50", "setting": "[4]", "result": 14.3, "unit": "µM"},
      {"measurement": "inhibition", "setting": "[5]", "result": "inactive"},
      {"measurement": "LED", "setting": "[2]", "result": 1, "unit": "µM"},
      {"measurement": "IC50", "setting": "[6]", "result": 0.8, "unit": "µM"},
      {"measurement": "inhibition", "setting": "[7]", "result": "inactive"}
    ]},
    {"smiles": "CC(C)=CCC/C(C)=C\\CCC(=O)NCCC(P(=O)(O)O)P(=O)(O)O", "values": [
      {"measurement": "LED", "setting": "[1]", "result": 0.5, "unit": "µM"},
      {"measurement": "Ratio IC50", "setting": "[3]", "result": 28.8},
      {"measurement": "IC50", "setting": "[4]", "result": 31.7, "unit": "µM"},
      {"measurement": "inhibition", "setting": "[5]", "result": "inactive"},
      {"measurement": "LED", "setting": "[2]", "result": 0.5, "unit": "µM"},
      {"measurement": "IC50", "setting": "[6]", "result": 1.1, "unit": "µM"},
      {"measurement": "inhibition", "setting": "[7]", "result": "inactive"}
    ]},
    {"smiles": "CC(C)=CCC[C@@H](C)CC(=O)NCCC(P(=O)(O)O)P(=O)(O)O", "values": [
      {"measurement": "LED", "setting": "[1]", "result": 5, "unit": "µM"},
      {"measurement": "Ratio IC50", "setting": "[3]", "result": 14.3},
      {"measurement": "IC50", "setting": "[4]", "result": 48.5, "unit": "µM"},
      {"measurement": "inhibition", "setting": "[5]", "result": "inactive"},
      {"measurement": "LED", "setting": "[2]", "result": 5, "unit": "µM"},
      {"measurement": "IC50", "setting": "[6]", "result": 3.4, "unit": "µM"},
      {"measurement": "inhibition", "setting": "[7]", "result": "inactive"}
    ]},
    {"smiles": "CC(C)=CCC/C(C)=C\\CC(=O)NCCC(P(=O)(O)O)P(=O)(O)O", "values": [
      {"measurement": "LED", "setting": "[1]", "result": 5, "unit": "µM"},
      {"measurement": "Ratio IC50", "setting": "[3]", "result": 2.1},
      {"measurement": "IC50", "setting": "[4]", "result": 7.8, "unit": "µM"},
      {"measurement": "inhibition", "setting": "[5]", "result": "inactive"},
      {"measurement": "LED", "setting": "[2]", "result": 5, "unit": "µM"},
      {"measurement": "IC50", "setting": "[6]", "result": 3.7, "unit": "µM"},
      {"measurement": "inhibition", "setting": "[7]", "result": "inactive"}
    ]},
    {"smiles": "CC(C)=CCCC(=O)NCCC(P(=O)(O)O)P(=O)(O)O", "values": [
      {"measurement": "LED", "setting": "[1]", "result": 50, "unit": "µM"},
      {"measurement": "Ratio IC50", "setting": "[3]", "result": 3.1},
      {"measurement": "IC50", "setting": "[4]", "result": 44.4, "unit": "µM"},
      {"measurement": "LED", "setting": "[2]", "result": 50, "unit": "µM"},
      {"measurement": "IC50", "setting": "[6]", "result": 14.4, "unit": "µM"}
    ]},
    {"smiles": "CC(C)=CCC/C(C)=C\\C(=O)NCCC(P(=O)(O)O)P(=O)(O)O", "values": [
      {"measurement": "LED", "setting": "[1]", "result": 50, "unit": "µM"},
      {"measurement": "inhibition", "setting": "[5]", "result": "< 30", "unit": "%"},
      {"measurement": "LED", "setting": "[2]", "result": 50, "unit": "µM"}
    ]}
  ]
}
